ChEMBL document CHEMBL1137746, “New insights into the antioxidant activity of hydroxycinnamic acids: Synthesis and physicochemical characterization of novel halogenated derivatives” (Eur J Med Chem, 2009)

Assays:
[1] = Octanol-water partition coefficient, log P of the compound
[2] = DPPH radical scavenging activity assessed as Trolox equivalent antioxidant capacity at 50 uM after 40 mins; format: functional
Procedure, shortened: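 DPPH in ethanol; decrease in absorbance at 517 nm measured. Blank was ethanol; control was DPPH solution in ethanol. Triplicate. Trolox used as reference; TE = (A_control − A_test)/(A_control − A_trolox), A_control being DPPH solution without sample.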

[3] = ABTS radical scavenging activity assessed as Trolox equivalent antioxidant capacity at 50 uM by spectrophotometric analysis; format: physicochemical
Procedure, shortened: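 ABTS•+ generated from 7 mM ABTS in water with 2.45 mM potassium persulfate, kept dark at room temperature 12–16 h. Ethanolic compound solutions added to 180 µL radical solution; absorbance followed over 20 min. Blank control set as 100% radical. Triplicate. TE = (A_control − A_test)/(A_control − A_trolox); Trolox reference.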

logP [1]	Activity [3]	SMILES	Activity [2]
1.75	2.558	CCOC(=O)/C=C/c1ccc(O)c(O)c1 [ETHYL CAFFEATE]	0.877
2.02	2.538	CCOC(=O)/C=C/c1ccc(O)c(OC)c1 [ETHYL FERULATE]	0.593
1.42	2.534	COc1cc(/C=C/C(=O)O)ccc1O [FERULATE]	0.781
–	2.538	COc1cc(/C=C/C(=O)O)cc(OC)c1O [SINAPINATE]	0.862

More lines, now with the values behind:

SMILES	logP [1]	Activity [3]	Activity [2]
CCOC(=O)/C=C/c1cc(O)c(O)c(Br)c1	2.58	2.527	0.938
COc1cc(/C=C/C(=O)O)cc(Br)c1O	2.25	2.554	0.808
O=C(O)/C=C/c1cc(O)c(O)c(Br)c1	1.98	2.496	1.01
CCOC(=O)/C=C/c1cc(Br)c(O)c(OC)c1	2.85	2.558	0.558
O=C(O)/C=C/c1ccc(O)c(O)c1 [CAFFEIC ACID]	–	2.538	0.978
